Assay outcomes: PubChem, several laboratories
Rows were chosen to be rich in hits. Some 2.1% of all compounds tested hit in one or more screens of this group.
APJ antag: APJ receptor antagonism; CHO-K1 APJ beta-arrestin complementation, luminescence; AID 2521; 330,000 tested, 0.32% active; inhibition, % at 20 µM;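 active = inhibition above about 40% at 20 µM, limit read from the data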;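 note: cells challenged with 10 nM apelin-13 agonist together with compound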
m5-HT2A agonist: mouse HTR2A agonism via beta-arrestin recruitment. P35363. CHO-K1 mHTR2A beta-arrestin complementation, luminescence; percent of 30 µM serotonin response. activation, % at 7.6 µM. 360,000 tested, 0.66% active. AID 624169;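 active = activation above a run cutoff, the mean activation of all tested compounds plus 3 SD, cut at about 14% in these data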
Target sequence (P35363 whole entry, looked up): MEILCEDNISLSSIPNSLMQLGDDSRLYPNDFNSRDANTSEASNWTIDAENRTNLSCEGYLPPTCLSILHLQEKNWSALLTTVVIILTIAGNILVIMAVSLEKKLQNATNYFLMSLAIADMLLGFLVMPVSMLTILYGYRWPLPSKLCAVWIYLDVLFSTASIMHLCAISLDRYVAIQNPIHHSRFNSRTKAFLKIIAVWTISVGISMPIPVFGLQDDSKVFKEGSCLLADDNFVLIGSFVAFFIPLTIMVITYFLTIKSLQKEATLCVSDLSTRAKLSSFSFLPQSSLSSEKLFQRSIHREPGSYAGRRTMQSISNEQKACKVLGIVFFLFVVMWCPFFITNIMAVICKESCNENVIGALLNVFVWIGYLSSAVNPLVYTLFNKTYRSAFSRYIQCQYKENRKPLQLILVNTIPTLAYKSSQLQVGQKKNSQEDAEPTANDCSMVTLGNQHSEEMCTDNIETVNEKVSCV
CXCR6 block: CXCR6 (human) receptor inhibition; CHO-K1 PathHunter CXCR6 beta-arrestin, luminescence; inhibition, % at 20 µM; 360,000 tested, 0.36% active; in the data active = inhibition above about 34%, passing the limit was not always enough;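 note: antagonist mode with CXCL16 agonist at 10 nM final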
CCR6 antagonist: blocks CCL20-driven beta-arrestin recruitment at human CCR6 | CHO-K1 CCR6 PathHunter beta-arrestin, luminescence, CCL20-stimulated | 340,000 tested, 0.49% active | P51684 | inhibition, % at 20 µM;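 active = compounds whose inhibition of the agonist-driven luminescence signal at 20 µM reaches about 50%, limit read from the data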;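 note: cells stimulated with CCL20 at 14 nM final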
APJ agonist: APJ receptor agonism. 330,000 tested, 0.11% active. activation, % at 20 µM. P35414. CHO-K1 APJ PathHunter beta-arrestin, luminescence; 0% DMSO wells, 100% apelin;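 active = activation more than six SD over the plate average, tested at 20 µM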
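assay system = CHO-K1 APJ beta-arrestin complementation cell line | input = cell density 1000 per well | dosing = compound 20 µM once, DMSO 1% | timing = compound 90 min 25 °C, reagent 1 h | measured by = luminescence from split beta-galactosidase complementation, Galacton Star/Emerald II substrate | read-out basis = APJ agonist activity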
EBI2 antag: EBI2 (human) antagonism. P32249. EBI2 beta-arrestin recruitment, luminescence, 7a,25-OHC stimulated. inhibition, % at 5 µM. 360,000 tested, 0.81% active; in the data active = inhibition above about 38%;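 note: enzyme fragment complementation signal reports receptor beta-arrestin coupling in cells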
APJ antag conf: APJ receptor antagonism confirmation; inhibition, % at 20 µM; APJ beta-arrestin recruitment, luminescence, antagonist mode; 950 tested, 66% active; AID 2766; shares compounds with APJ antag; in the data active = inhibition above about 50%
A number is an active result; 0 = inactive; - = no result given.

SMILES	APJ antag	m5-HT2A agonist	CXCR6 block	CCR6 antagonist	APJ agonist	EBI2 antag	APJ antag conf
O=C(CCNC(=O)c1ccc(Br)cc1)NCc1ccccn1	0	0	0	0	0	0	-
CCCCCCCCCCCCCCCC(O)C(N)CO (stereo not drawn)	40.8	0	0	0	0	0	0
S=c1nc(-c2ccccn2)c(-c2ccccn2)n[nH]1	-	0	0	-	-	0	-
Cc1cc(=O)[nH]c(N=N/C(=N/Nc2ccc(O)cc2)c2ccccc2)n1	59.3	0	0	55.6	0	0	89.2
CC(=O)N/N=C(/c1ccccc1)C(O)c1ccccc1 (stereo not drawn)	42.9	0	0	0	0	0	0
COc1ccccc1C(=O)NC(=O)COC(=O)Cc1ccccc1[N+](=O)[O-]	0	0	0	0	0	0	-
CCCN(CC(=O)Nc1ccccc1OC)C(=O)CCNC(=O)c1ccccc1OC	0	0	0	0	0	0	-
O=c1cc2oc3cc(O)c(O)cc3c(-c3ccccc3[N+](=O)[O-])c-2cc1O	60.9	0	58.5	78.2	0	0	105.4
COc1cccc(CNc2nc(NC(C)C)nc3ccsc23)c1	-	0	0	-	-	0	-
O=C(NCCc1ccccc1)C1Cc2c(-c3ccccc3Oc3ccccc3)ccnc2O1 (stereo not drawn)	-	0	0	-	-	0	-
O=C(NNc1ccc(Cl)cc1)c1sccc1Cl	61.9	0	0	0	0	0	97.8
COc1cc(/C=C(\C#N)c2nc3ccccc3s2)cc([N+](=O)[O-])c1O	50.6	0	44.5	60.3	0	0	87.7
CCOc1ccc(C(=O)COC(=O)c2cccc(-n3cnnn3)c2)cc1	0	0	0	0	0	0	-
CC(C)N(C)c1ncnc2c1ncn2[C@H]1CN(C2CCCC2)C[C@@H](CO)O1	-	0	0	-	-	0	-
CCCNc1c(N)c(=O)oc2ccccc12	56.5	0	0	0	0	0	0
COc1ccc(/C=C2/C(=O)N(c3ccccc3)N=C2C)cc1OC	46.6	0	0	0	0	0	0
COc1ccc2nc(NC(=S)N(C)C)sc2c1	51.0	0	0	0	0	0	0
CCc1cccc(NC(=O)C2CCCN2C(=O)Nc2ccc(C)cc2)c1 (stereo not drawn)	0	0	0	0	0	0	-
COc1ccc(OC)c(NC(=O)C2CC(=O)N(c3ccccc3)C2)c1 (stereo not drawn)	0	0	0	0	0	0	-
N#C/C(=N\Nc1ccc(S(=O)(=O)N2CCCCCC2)cc1)C(N)=S	48.2	0	0	0	0	0	64.4
N#Cc1cnn2c3c(cnc12)C(=O)N1CCc2ccccc2C1C3 (stereo not drawn)	47.6	0	0	0	0	0	0
CCOCCOC(=O)C1=C(C)NC2=C(C(=O)CC(c3cccs3)C2)C1c1ccsc1 (stereo not drawn)	44.9	0	0	0	0	0	56.8
Cc1ccccc1N1CC(C(=O)Nc2ccc(S(=O)(=O)NCC3CCCO3)cc2)CC1=O (stereo not drawn)	0	0	0	0	0	0	-
O=C(Nc1ccccc1N1CCN(C(=O)c2ccccc2)CC1)c1ccccc1Cl	80.2	0	0	0	0	0	0
CCN1C(=O)C(=Cc2cccc(OC)c2Oc2ccc([N+](=O)[O-])cc2[N+](=O)[O-])SC1=S	50.2	0	42.5	60.1	0	0	70.6
SMILES	APJ antag	m5-HT2A agonist	CXCR6 block	CCR6 antagonist	APJ agonist	EBI2 antag	APJ antag conf
CC(c1ccccc1)N1C(=O)OC(C)(C)C1(C)O (stereo not drawn)	72.3	0	0	0	0	0	0
NC(=O)NN=C1CC2CC1C1C=CCC21 (stereo not drawn)	-	0	0	0	-	0	-
Cc1cccc(NC(=O)CCC(=O)N/N=C/c2cc([N+](=O)[O-])ccc2O)c1	0	0	0	0	0	0	-
Cc1ccc(CCNC(=O)c2sc3nc4n(c(=O)c3c2C)CCC4)cc1	0	0	0	0	0	0	-
Cc1ccc(-c2cc(-c3ccccc3)nc(NN)n2)cc1	77.9	0	0	64.5	0	0	140.0
COc1cc(/C=C2/C(=O)N(c3cccc(Br)c3)N=C2C)cc(OC)c1O	53.7	0	58.7	71.6	0	0	82.2
COC(=O)C(CC(C)C)NC(=O)C(Cc1ccccc1)NC(=O)C1CCCN1C(=O)OC(C)(C)C (stereo not drawn)	48.5	0	0	52.1	0	0	0
CCCc1cc(=O)[nH]c(N2CCN(Cc3ccc4c(c3)OCO4)CC2)n1	-	0	0	0	-	0	-
OC(C1=CC(=Cc2ccncc2)c2ccccc21)c1ccncc1 (stereo not drawn)	-	0	0	0	-	0	-
COCCn1c(=O)[nH]c2cc(C(=O)N3CCN(c4ccccc4OC)CC3)ccc2c1=O	0	0	0	0	0	0	-
O=C(COC(=O)c1ccccc1F)c1ccc(-n2nncc2-c2ccco2)cc1	41.3	0	0	0	0	0	0
CN(C)c1ccc(CNC(=O)C2(C)Cc3c(-c4cccc(C(F)(F)F)c4)ccnc3O2)cc1 (stereo not drawn)	-	0	0	-	-	0	-
Cc1onc(NC(=O)CSCC(=O)O)c1Br	0	0	0	0	0	0	-
Cc1ccc(CNc2nc(N)c([N+](=O)[O-])c(Nc3cccc(F)c3)n2)cc1	41.1	0	0	0	0	0	0
COc1cc(C(=O)NC(C)c2cccc3ccccc23)cc(OC)c1OC (stereo not drawn)	0	0	0	0	0	0	-
Cc1c(Cl)cccc1NC(=S)NNc1ncc(C(F)(F)F)cc1Cl	71.7	0	52.7	87.1	0	0	117.0
c1ccc(CNc2nc(-c3ccccc3)nc3ccccc23)cc1	0	0	0	0	0	0	-
Cc1ccc(NC(=O)COC(=O)CCC2CCCC2)c(Br)c1	0	0	0	0	0	0	-
C[N+]1=C(/C=C/Nc2ccccc2Cl)C(C)(C)c2ccccc21	0	0	0	0	0	0	-
COc1ccc(-c2cc(-c3ccccc3)nc(NN)n2)cc1OC	57.2	0	43.0	86.5	0	0	129.2
COc1ccc(/C=C/C(=O)NC(=S)Nc2cc([N+](=O)[O-])ccc2O)cc1OC	42.4	0	0	0	0	0	59.9
Cc1ccc(S(=O)(=O)Nc2ccccc2C(=O)Nc2nc(-c3ccc(F)cc3)cs2)cc1	0	0	0	0	0	0	-
CC(C)C(NC(=O)c1ccc(C(C)(C)C)cc1)C(=O)NCc1ccccn1 (stereo not drawn)	41.0	0	0	0	0	0	0
CC1CCCN(S(=O)(=O)c2ccc(NC(=O)CNC3CCCC3)cc2)C1 (stereo not drawn)	0	0	0	0	0	0	-
O=C(O)c1ccccc1N=Nc1c(O)[nH]c2ccc([N+](=O)[O-])cc12	41.9	0	0	0	0	0	52.8
